This note sets out measurements from ChEMBL document CHEMBL1131319, “(3R,4S)-3-[4-(4-fluorophenyl)-4-hydroxypiperidin-1-yl]chroman-4,7-diol: a conformationally restricted analogue of the NR2B subtype-selective NMDA antagonist (1S,2S)-1-(4-hydroxyphenyl)-2-(4-hydroxy-4-phenylpiperidino)- 1-propanol” (J Med Chem, 1998).

pIC50: −log10 of the molar value. Calls of active or inactive are those of the source. No cut-off for these calls is given here.

The nature of assay [1]: Displacement of racemic [3H]CP-101606 from rat forebrain membrane N-methyl-D-aspartate glutamate receptor 2B.
For assay [2], the species on record is Rattus norvegicus. The assay can be described thus: Compound was tested for neuroprotection against NMDA-Induced toxicity in cultured rat hippocampal neurons. Type of assay: functional.
Assay [3] concerns Rattus norvegicus. The assay can be described thus: Compound was evaluated in vivo for blockade of haloperidol induced catalepsy in rat when administered perorally. Type of assay: functional. The settings on record: po. In outline:
(§1)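 Rats given haloperidol were scored for catalepsy as remaining perched on an elevated bar. Test drug was given peripherally beforehand. ED50 in mg/kg ± SEM.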

Assay [4] concerns Rattus norvegicus. The assay can be described thus: Compound was evaluated in vivo for blockade of haloperidol induced catalepsy in rat when administered subcutaneously. Type of assay: functional. As to conditions: sc. In outline: as §1
Assay [5] has as its system Mus musculus. The assay can be described thus: Compound was evaluated in vivo for blockade of NMDA-stimulated fos induction in mouse when administered intravenously. Type of assay: functional. As to conditions: iv.
Assay [6] concerns the target T1, Glutamate receptor ionotropic, NMDA 2B (Rattus norvegicus, UniProt Q00960). The assay can be described thus: Compound was evaluated for its blocking effect against N-methyl-D-aspartate glutamate receptor 2B. Further details: species or system xenopus oocytes.
Assay [7] concerns Rattus norvegicus. The assay can be described thus: Compound was evaluated in vivo for blockade of haloperidol induced catalepsy in rat when administered perorally. Type of assay: functional. The settings on record: po. The gist of the method:
as §1

The subject of assay [8] is Mus musculus. The experiment in a line: Compound was evaluated in vivo for blockade of NMDA-stimulated fos induction in mouse. Type of assay: functional.
The species entered for assay [9] is Rattus norvegicus. The assay can be described thus: Compound was tested for neuroprotection against NMDA-Induced toxicity in cultured hippocampal neurons. Type of assay: functional. The gist of the method:
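Neuron loss was induced by NMDA or glutamate in primary rat hippocampal neuron cultures, and inhibition of that loss was measured.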

Assay [10] concerns Rattus norvegicus. The assay can be described thus: Compound was evaluated for blockade of CSD in rats; rat protected /tested(mg/kg iv bolus+mg/kgh iv infusion) = 0/2 (0.2+0.2). Type of assay: functional, organism-based.
Assay [11] relates to Rattus norvegicus. The assay can be described thus: Compound was evaluated for blockade of CSD in rats; rat protected /tested(mg/kg iv bolus+mg/kgh iv infusion) = 2/3 (0.6+0.6). Type of assay: functional, organism-based.
Assay [12] in a line: Compound was evaluated for blockade of CSD as rats protected/ rats tested after a iv dose of 0.6 mg/kg followed by an infusion of 0.6 mg/kgh; 2/3. Type of assay: functional, organism-based.
Assay [13] is described as follows: Compound was evaluated for blockade of CSD as rats protected/ rats tested after a iv dose of 2 mg/kg followed by an infusion of 2 mg/kgh; 2/2. Type of assay: functional, organism-based.
The nature of assay [14]: Compound was evaluated for blockade of CSD as rats protected/ rats tested after a iv dose of 0.2 mg/kg followed by an infusion of 0.2 mg/kg/h; 0/2. Type of assay: functional, organism-based.
The target in assay [15] is T1, Glutamate receptor ionotropic, NMDA 2B. The experiment in a line: Ability to displace of racemic […] of [3H]CP-101606 binding to N-methyl-D-aspartate glutamate receptor 2B in rat forebrain membranes. Type of assay: cell membranes, Membrane.

T1 sequence (Q00960 whole entry): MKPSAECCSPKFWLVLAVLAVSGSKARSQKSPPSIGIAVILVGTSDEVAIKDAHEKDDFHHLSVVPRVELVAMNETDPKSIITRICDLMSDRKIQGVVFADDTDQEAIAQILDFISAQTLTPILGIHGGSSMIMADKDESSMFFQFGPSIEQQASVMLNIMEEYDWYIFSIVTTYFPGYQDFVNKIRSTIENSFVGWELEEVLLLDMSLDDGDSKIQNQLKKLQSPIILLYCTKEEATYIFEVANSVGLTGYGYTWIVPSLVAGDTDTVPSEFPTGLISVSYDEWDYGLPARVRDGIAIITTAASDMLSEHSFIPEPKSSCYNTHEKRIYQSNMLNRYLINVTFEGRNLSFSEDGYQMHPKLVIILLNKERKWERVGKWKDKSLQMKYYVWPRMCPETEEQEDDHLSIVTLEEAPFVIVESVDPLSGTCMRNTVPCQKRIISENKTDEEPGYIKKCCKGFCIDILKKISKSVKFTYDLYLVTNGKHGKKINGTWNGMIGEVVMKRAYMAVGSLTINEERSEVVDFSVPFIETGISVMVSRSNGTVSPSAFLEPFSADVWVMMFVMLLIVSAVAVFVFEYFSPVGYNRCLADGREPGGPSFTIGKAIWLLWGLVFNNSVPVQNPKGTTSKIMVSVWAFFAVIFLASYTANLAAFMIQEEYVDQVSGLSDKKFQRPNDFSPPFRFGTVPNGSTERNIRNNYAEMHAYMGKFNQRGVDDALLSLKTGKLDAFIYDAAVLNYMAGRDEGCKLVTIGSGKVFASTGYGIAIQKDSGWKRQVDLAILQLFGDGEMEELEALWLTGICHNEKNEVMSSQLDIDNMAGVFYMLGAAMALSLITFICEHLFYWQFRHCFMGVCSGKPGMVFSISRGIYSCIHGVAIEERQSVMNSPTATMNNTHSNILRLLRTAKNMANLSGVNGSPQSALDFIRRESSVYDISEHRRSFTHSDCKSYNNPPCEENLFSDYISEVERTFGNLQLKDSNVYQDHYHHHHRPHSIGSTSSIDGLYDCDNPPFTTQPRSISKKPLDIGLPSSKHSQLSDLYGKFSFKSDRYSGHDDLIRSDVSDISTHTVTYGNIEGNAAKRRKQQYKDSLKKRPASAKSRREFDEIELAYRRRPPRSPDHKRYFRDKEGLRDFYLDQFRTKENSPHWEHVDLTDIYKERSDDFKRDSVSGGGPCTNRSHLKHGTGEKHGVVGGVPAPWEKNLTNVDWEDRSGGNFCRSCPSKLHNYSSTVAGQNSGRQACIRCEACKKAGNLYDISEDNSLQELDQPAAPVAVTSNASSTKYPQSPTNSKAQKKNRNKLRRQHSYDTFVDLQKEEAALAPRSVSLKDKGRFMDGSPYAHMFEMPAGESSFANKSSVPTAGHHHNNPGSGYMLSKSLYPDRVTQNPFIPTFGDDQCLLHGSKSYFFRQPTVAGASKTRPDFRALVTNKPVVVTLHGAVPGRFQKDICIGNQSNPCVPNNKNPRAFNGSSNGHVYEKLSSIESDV

As to `Oc1ccc2c(c1)OC[C@H](N1CCC(O)(c3ccccc3)CC1)[C@@H]2O`, the pIC50 in assay [1] and in [2] (Rattus norvegicus) was 6.97 each time.
Regarding `Oc1ccc2c(c1)OC[C@@H](N1CCC(c3ccccc3)CC1)[C@H]2O`, in [2] (Rattus norvegicus), the pIC50 was 7.60.
The same measure, in the same setting: the value for `Oc1ccc2c(c1)OC[C@@H](N1CCC(O)(CCc3ccccc3)CC1)[C@H]2O` was 7.70.
Regarding `Oc1ccc2c(c1)OC[C@@H](N1CCC(O)(c3ccccc3)CC1)[C@H]2O` (stereo in doubt; 3a), the results for the pIC50 in [1] and in assay [2] were 7.27 and 6.89, respectively.
With `Oc1ccc2c(c1)OC[C@H](N1CCC(O)(c3ccc(F)cc3)CC1)[C@@H]2O`, the pIC50 in [1] was 7.46; in [2] (Rattus norvegicus), 7.96. Further, the ED50 amounted to 6.8 mg/kg in assay [3] and 1.1 mg/kg in [4].
Consider `COc1ccc2c(c1)OC[C@@H](N1CCC(O)(c3ccc(F)cc3)CC1)[C@H]2O`, for which the pIC50 in assay [1] was less than 6.52.
Consider `Oc1ccc2c(c1)OC1C[C@]1(N1CCC(O)(c3ccc(F)cc3)CC1)[C@H]2O` (stereo not given in full), for which the pIC50 in assay [2] (Rattus norvegicus) was 6.00.
In the case of `Oc1ccc2c(c1)OC[C@@H](N1CCC(O)(c3ccc(F)cc3)CC1)[C@H]2O` (stereo in doubt; 10a), the pIC50 is 7.55 in [1] and 8.30 in [2] (Rattus norvegicus).
As to `Oc1ccc2c(c1)OC[C@@H](N1CCC(O)(c3ccc(F)cc3)CC1)[C@H]2O` (stereo in doubt; 12a) [listing 1 of 2 here], the values for the ED50 in [5], in assay [7] and in assay [4] were 4 mg/kg, 1.2 mg/kg and 0.3 mg/kg, respectively. Also, the results for the pIC50 in assay [6], in assay [1] and in assay [2] were 6.69, 7.74 and 8.40, respectively.
Regarding `Oc1ccc2c(c1)OC[C@@H](N1CCC(O)(c3ccc(C(F)(F)F)cc3)CC1)[C@H]2O`, the pIC50 in assay [1] is 7.70.
For the compound `CO[C@H]1c2ccc(O)cc2OC[C@H]1N1CCC(O)(c2ccc(F)cc2)CC1`, the pIC50 in assay [1] is less than 6.52.
In the case of `C[C@@H]([C@@H](O)c1ccc(O)cc1)N1CCC(O)(c2ccccc2)CC1` [TRAXOPRODIL], the figures for the ED50 in [8] and in [4] were 1 mg/kg and 0.4 mg/kg, respectively. Moreover, the pIC50 is 7.57 in assay [1] and 7.96 in assay [9].
With `Oc1cc2c(cc1F)[C@H](O)[C@H](N1CCC(O)(c3ccc(F)cc3)CC1)CO2`, the pIC50 was 7.77 in assay [1] and 7.64 in assay [2] (Rattus norvegicus).
Turning to `Oc1ccc2c(c1)OC[C@@H](N1CCC(O)(c3ccc(F)cc3)CC1)[C@H]2O` (stereo in doubt; 12a) [listing 2 of 2 here], in assay [10], the Blockade effect result was “inactive”. The Blockade effect entry in [11] is “Partially active”. Besides, in assay [12], the Ratio result was “Partially active”. The Ratio entry in assay [13] is “Active”. For the same compound, the Ratio entry in assay [14] is “inactive”.
Turning to `Oc1ccc2c(c1)OC[C@@H](N1CCC(O)(c3ccccc3)CC1)[C@@H]2O`, the pIC50 in [2] (Rattus norvegicus) was 6.42.
Regarding `Oc1ccc2c(c1)OC[C@@H](N1CCC(Cc3ccccc3)CC1)[C@H]2O`, the pIC50 in assay [1] was 6.89; in [2] (Rattus norvegicus), 6.80.
`Oc1ccc2c(c1)OC[C@@H](N1CCC(O)(Cc3ccccc3)CC1)[C@H]2O` showed a pIC50 in assay [2] (Rattus norvegicus) of 6.27.
In assay [15], `Oc1ccc2c(c1)OC[C@@H](N1CCC(O)(c3ccc(F)cc3)CC1)C2` gave a pIC50 of 6.52.
`Oc1ccc2c(c1)OC[C@@H](N1CCC(O)(c3ccccc3)CC1)[C@H]2O` (stereo in doubt; 5a): the pIC50 in [1] is 7.51; in assay [2], 8.05.

As usually defined, the pIC50 is the IC50 on a negative log10 scale, so that one unit is a factor of ten. Low readings indicate a high IC50, high ones a low IC50. As a reminder, the ED50 is the dose that gives a 50% effect, or the effect in half of the subjects. A lower ED50 goes with greater potency.
